Assay results: paper PMC5160999 (ChemMedChem, 2016)
≈ marks a conversion by molar mass, not a printed value. Read-outs that look alike come from different tables or passages of the source.

How the values were obtained:
HEK293 = HEK293 toxicity assay; type: cell-based; conditions: Homo sapiens, HEK293, read-out: IC50 HEK293
M. smegmatis = M. smegmatis growth inhibition; type: cell-based, Mycobacterium smegmatis
[1] = target: T1, human geranylgeranyl diphosphate synthase (HsGGPPS) (Homo sapiens, UniProt O95749); experiment: HsGGPPS inhibition; type: biochemical
T1 sequence (O95749 1-300): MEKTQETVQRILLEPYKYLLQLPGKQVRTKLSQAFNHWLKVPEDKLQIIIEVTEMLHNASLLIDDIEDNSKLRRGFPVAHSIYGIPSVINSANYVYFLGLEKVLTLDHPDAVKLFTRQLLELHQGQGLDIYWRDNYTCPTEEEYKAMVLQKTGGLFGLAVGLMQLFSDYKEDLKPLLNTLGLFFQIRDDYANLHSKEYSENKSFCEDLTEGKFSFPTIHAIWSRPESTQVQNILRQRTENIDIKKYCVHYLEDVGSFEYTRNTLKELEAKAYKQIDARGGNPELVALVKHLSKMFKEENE

K. pneumoniae [2] = experiment: Synergy/antagonism two-drug combination assay, K. pneumoniae; type: cell-based
SmFPPS = SmFPPS (Schistosoma mansoni, UniProt G4VEL6); experiment: SmFPPS inhibition, phosphate release assay; type: biochemical
Summary of the method: (§1)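 Purified enzyme (25 ng) preincubated with inhibitor for 10 min at room temperature in pH 7.0 buffer (10 mM HEPES, 150 mM NaCl, 5 mM MgCl2). Inhibitor stocks were 10 mM in DMSO or basic water, serially diluted from 1 mM to 1 nM. Reaction mix: 50 μM GPP, 50 μM IPP, purine nucleoside phosphorylase, inorganic phosphatase, ~600 μM MESG.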

K. pneumoniae [3] = experiment: K. pneumoniae growth inhibition assay; type: cell-based; conditions: Klebsiella pneumoniae
Summary of the method: (§2)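 Strains: A. baumannii ATCC 19606, K. pneumoniae ATCC 27736 and P. aeruginosa PA01, grown overnight in cation-adjusted Mueller-Hinton broth. Cultures diluted 1000-fold in fresh broth, with test compound as a 3-fold series from 1 mm to 46 nm. Incubated overnight at 37°C, 200 RPM; OD600 read. Rescue arm: farnesol 200 μm in the medium. Duplicate experiments, mean±SD.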

PaFPPS = PaFPPS (Pseudomonas aeruginosa, UniProt Q9HWY4); experiment: PaFPPS inhibition, phosphate release assay; type: biochemical
Summary of the method: as §1

EcFPPS = EcFPPS (Escherichia coli, UniProt P22939); experiment: EcFPPS inhibition, phosphate release assay; type: biochemical, E. coli
Summary of the method: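 Purified recombinant FPPS (25 ng) preincubated with test compound for 10 min at room temperature in pH 7.0 buffer (10 mm HEPES, 150 mm NaCl, 5 mm MgCl2). Compound diluted from 1 mm to 1 nm. Reaction started with 50 μm GPP, 50 μm IPP, purine nucleoside phosphorylase, inorganic phosphatase and ~600 μm MESG.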

[4] = tested on: E. coli, A. baumannii, K. pneumoniae and P. aeruginosa; experiment: Synergy of 11 with fosmidomycin, mean over four Gram-negative bacteria; type: cell-based
TbFPPS = TbFPPS (Trypanosoma brucei, UniProt Q86C09); experiment: TbFPPS inhibition, phosphate release assay; type: biochemical
Summary of the method: as §1

HsFPPS = target: T2, HsFPPS (Homo sapiens, UniProt P14324); experiment: HsFPPS inhibition, phosphate release assay; type: biochemical, H. sapiens
T2 sequence (P14324 1-419): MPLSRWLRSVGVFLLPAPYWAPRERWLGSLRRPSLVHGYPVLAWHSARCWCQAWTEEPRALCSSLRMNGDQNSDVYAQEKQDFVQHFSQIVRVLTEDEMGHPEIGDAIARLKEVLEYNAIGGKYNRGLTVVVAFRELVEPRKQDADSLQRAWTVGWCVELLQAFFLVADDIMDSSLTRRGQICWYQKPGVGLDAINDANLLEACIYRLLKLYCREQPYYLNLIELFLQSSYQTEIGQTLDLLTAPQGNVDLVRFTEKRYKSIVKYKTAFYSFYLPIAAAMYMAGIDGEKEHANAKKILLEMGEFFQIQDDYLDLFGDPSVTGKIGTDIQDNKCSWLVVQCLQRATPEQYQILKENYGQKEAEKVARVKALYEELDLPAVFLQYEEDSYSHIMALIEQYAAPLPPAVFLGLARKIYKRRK

A. baumannii [5] = experiment: Synergy/antagonism two-drug combination assay, A. baumannii; type: cell-based
P. aeruginosa (PA01) = experiment: P. aeruginosa growth inhibition assay; type: cell-based; conditions: Pseudomonas aeruginosa
Summary of the method: as §2

[6] = tested on: E. coli, P. aeruginosa, K. pneumoniae and A. baumannii; experiment: Growth inhibition, four Gram-negative bacteria taken together; type: cell-based; conditions: read-out: IC50, activity against all four Gram-negatives
E. coli [7] = experiment: E. coli growth inhibition assay; type: cell-based; conditions: Escherichia coli
Summary of the method: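 E. coli K-12 or BL21(DE3). Overnight starter culture diluted 1000-fold and grown to OD600 ~0.3, then diluted 500-fold into LB. Test compound added as a 3-fold series from 1 mm to 46 nm. Incubated 12 h at 37°C with shaking at 200 RPM; growth read as A600. IC50 by nonlinear regression. Rescue arm: farnesol 200 μm in the medium. Duplicate experiments, mean±SD.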

B. subtilis = B. subtilis growth inhibition assay; type: cell-based; conditions: Bacillus subtilis, read-out: IC50 B. subtilis
Summary of the method: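 B. subtilis ATCC 6051 grown overnight in LB and diluted 1000-fold in fresh LB. Test compound added as a 3-fold series from 1 mm to 46 nm. Incubated overnight at 37°C with shaking at 200 RPM; inhibition read from OD600.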

[8] = tested on: E. coli BL21(DE3) with PaFPPS overexpression; experiment: Growth inhibition of E. coli overexpressing PaFPPS; type: cell-based; conditions: Escherichia coli
P. aeruginosa = experiment: Synergy/antagonism two-drug combination assay, P. aeruginosa; type: cell-based
[9] = tested on: S. aureus (Newman strain); experiment: S. aureus growth inhibition assay; type: cell-based; conditions: Staphylococcus aureus, read-out: IC50 S. aureus
Summary of the method: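 S. aureus Newman grown overnight in tryptic soy broth, then diluted 1000-fold in fresh medium. Test compound dosed as a 3-fold series from 1 mm to 46 nm. Incubated at 37°C, 200 RPM, overnight; growth read as OD600.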

A. baumannii [10] = experiment: A. baumannii growth inhibition assay; type: cell-based; conditions: Acinetobacter baumannii
Summary of the method: as §2

E. coli [11] = experiment: Synergy/antagonism two-drug combination assay, E. coli; type: cell-based
[12] = K. pneumoniae, combination of 11 with fosmidomycin
[13] = A. baumannii, combination of 11 with fosmidomycin
[14] = P. aeruginosa, combination of 11 with fosmidomycin
[15] = E. coli, combination of 11 with fosmidomycin

Chain of EcFPPS (P22939 whole entry): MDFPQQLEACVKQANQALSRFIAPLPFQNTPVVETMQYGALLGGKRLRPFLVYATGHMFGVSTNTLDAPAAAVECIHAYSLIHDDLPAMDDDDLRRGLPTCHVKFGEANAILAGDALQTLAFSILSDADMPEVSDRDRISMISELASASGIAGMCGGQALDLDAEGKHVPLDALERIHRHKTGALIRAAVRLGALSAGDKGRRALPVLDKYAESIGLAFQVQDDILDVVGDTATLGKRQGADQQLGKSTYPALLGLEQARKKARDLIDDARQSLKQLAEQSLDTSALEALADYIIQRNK

O=P([O-])(O)C(C[n+]1ccn(CCCc2ccc(F)c(F)c2)c1)P(=O)(O)O (stereo not shown) [compound 11, Hydrogen (2-(3-(3-(3,4-difluorophenyl)propyl)-1H-imidazol-3-ium-1-yl)-1-phosphonoethyl) phosphonate]
IC50 (HEK293): 27 ± 4 µg/mL (≈ 65.8 µM) | IC50 (M. smegmatis; Mycolicibacterium smegmatis, read-out: IC50 M. smegmatis, cell growth inhibition): ~7 µg/mL (≈ 17.1 µM) | IC50 M. smegmatis (M. smegmatis; cell growth inhibition): 6.8 ± 3.0 µg/mL (≈ 16.6 µM) | IC50 [1]: 390 ± 73 nM | FIC (K. pneumoniae [2]; [12]): 0.097 ± 0.012 | FIC Index (K. pneumoniae [2]; [12]): 0.22 ± 0.026 | MIC (K. pneumoniae [2]; Klebsiella pneumoniae): 6 µg/mL | IC50 (SmFPPS): 570 ± 110 nM | IC50 (K. pneumoniae [3]; read-out: IC50 K. pneumoniae): 2.3 ± 0.49 µg/mL (≈ 5.61 µM) | IC50 (K. pneumoniae [3]; read-out: IC50 with RA): 13 ± 1.8 µg/mL (≈ 31.7 µM) | IC50 (K. pneumoniae [3]; read-out: IC50 without RA): 2.3 ± 0.49 µg/mL (≈ 5.61 µM) | IC50 (PaFPPS): 320 ± 68 nM | IC50 (EcFPPS): 120 ± 25 nM | mean FICI [4]: 0.42 ± 0.17 | IC50 (TbFPPS): 120 ± 26 nM | IC50 (HsFPPS): 65 ± 12 nM | FIC (A. baumannii [5]; [13]): 0.37 ± 0.17 | FIC Index (A. baumannii [5]; [13]): 0.64 ± 0.23 | MIC (A. baumannii [5]; Acinetobacter baumannii): 6 µg/mL | IC50 (P. aeruginosa (PA01); read-out: IC50 P. aeruginosa): 3.5 ± 0.78 µg/mL (≈ 8.53 µM) | IC50 (P. aeruginosa (PA01); read-out: IC50 with RA): 23 ± 7.8 µg/mL (≈ 56.1 µM) | IC50 (P. aeruginosa (PA01); read-out: IC50 without RA): 3.5 ± 0.78 µg/mL (≈ 8.53 µM) | IC50 [6]: 1 to 4 µg/mL (≈ 2.44 to 9.75 µM) | IC50 (E. coli [7]; read-out: IC50 E. coli): 2.1 ± 0.57 µg/mL (≈ 5.12 µM) | IC50 (E. coli [7]; read-out: IC50 with RA): 19 ± 4.1 µg/mL (≈ 46.3 µM) | IC50 (E. coli [7]; read-out: IC50 without RA): 2.1 ± 0.57 µg/mL (≈ 5.12 µM) | IC50 (B. subtilis): 39 ± 13 µg/mL (≈ 95.1 µM) | IC50 ([8]; BL21-DE3, read-out: IC50 with RA): 19 ± 2.4 µg/mL (≈ 46.3 µM) | IC50 ([8]; BL21-DE3, read-out: IC50 without RA): 1.6 ± 0.35 µg/mL (≈ 3.9 µM) | FIC (P. aeruginosa; [14]): 0.27 ± 0.057 | FIC Index (P. aeruginosa; [14]): 0.44 ± 0.12 | MIC (P. aeruginosa; Pseudomonas aeruginosa): 10 µg/mL | IC50 [9]: > 100 µg/mL | IC50 (A. baumannii [10]; read-out: IC50 A. baumannii): 2.8 ± 0.7 µg/mL (≈ 6.83 µM) | IC50 (A. baumannii [10]; read-out: IC50 with RA): 18 ± 4.9 µg/mL (≈ 43.9 µM) | IC50 (A. baumannii [10]; read-out: IC50 without RA): 2.8 ± 0.7 µg/mL (≈ 6.83 µM) | FICI (E. coli [11]; E. coli cell growth, combination of 32 and 11): 0.31 ± 0.099 | FIC (E. coli [11]; [15]): 0.24 ± 0.023 | FIC Index (E. coli [11]; [15]): 0.39 ± 0.15 | MIC (E. coli [11]; Escherichia coli): 6 µg/mL
